Screening results: PubChem, several laboratories
CHT block – human CHT choline transport inhibition. Q9GZV3. CHT-expressing cells, membrane potential dye, choline response; active compounds read low. B-score at 10 µM. 0.86% of 310,000 active;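 active = B-score over 3 SD under the library average, and starting fluorescence ratio not unusually high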;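 also: choline stimulus applied at its EC90 after an EC20 pre-addition; B-score computed on integrated fluorescence ratio after choline addition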
Target sequence (Q9GZV3 whole entry, looked up): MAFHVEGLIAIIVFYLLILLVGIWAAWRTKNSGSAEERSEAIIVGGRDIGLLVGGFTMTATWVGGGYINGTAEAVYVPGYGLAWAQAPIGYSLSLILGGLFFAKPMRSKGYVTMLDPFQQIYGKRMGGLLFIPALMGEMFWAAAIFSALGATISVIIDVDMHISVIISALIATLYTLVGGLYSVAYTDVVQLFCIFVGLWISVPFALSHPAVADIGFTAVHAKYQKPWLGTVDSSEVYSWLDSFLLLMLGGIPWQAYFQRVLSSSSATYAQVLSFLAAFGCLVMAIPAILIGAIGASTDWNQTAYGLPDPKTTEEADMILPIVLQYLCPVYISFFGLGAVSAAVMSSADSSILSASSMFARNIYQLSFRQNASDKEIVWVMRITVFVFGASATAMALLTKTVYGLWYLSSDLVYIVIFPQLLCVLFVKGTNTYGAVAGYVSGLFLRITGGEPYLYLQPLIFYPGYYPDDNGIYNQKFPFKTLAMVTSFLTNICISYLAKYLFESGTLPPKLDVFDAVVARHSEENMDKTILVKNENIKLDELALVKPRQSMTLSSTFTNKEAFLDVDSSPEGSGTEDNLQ
PolyA inh – yeast polyadenylation inhibition; 0.02% of 300,000 active; AID 1875; S. cerevisiae SKY197-pL101 polyadenylation reporter, beta-gal luminescence; efflux-impaired pdr1/pdr3 knockout yeast; score 100 = 6 SD above DMSO; activity score, % at 12 µM;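 active = lowest replicate activity score at least 50, where 100 means six control SD above control mean; inconclusive = lowest score under 50 but half or more replicates reach 50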;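 also: yeast exposed to compound for 9 h at 30 °C; higher score means more reporter readthrough which indicates perturbed polyadenylation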
CHT PAM – allosteric activators of human choline transporter CHT; Q9GZV3; CHT-expressing cells, membrane potential dye, choline EC20; active compounds read high; LV-AA mutant CHT in HEK293 cells; B-score at 10 µM; 0.49% of 310,000 active; AID 488977;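 active = initial fluorescence not abnormally high and integrated response B-score, plate-corrected, over 3 SD above library mean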
T cruzi inh – blocks replication of Trypanosoma cruzi | AID 1885 | T. cruzi beta-gal in NIH3T3, luminescence, 90 h | inhibition, % (concentration not given with the values) | 1.4% of 300,000 active;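 active = mean inhibition across valid replicates above about 55%, limit read from the data; inconclusive = mean below that limit but half or more replicates reach it; inactive = mean below it, under half of replicates reach it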;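 also: signal also drops with host cell toxicity which is not excluded here; higher percent means less beta-gal luminescence so fewer parasites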
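System: Mouse NIH/3T3 fibroblasts infected with β-gal-expressing T. cruzi Tulahuen C4 | Quantity: NIH/3T3 cells, 5,000 per well | Reagent: 5000 reporter trypomastigotes per well | Dosing: Compound pinned at 50 nL/well, DMSO | Schedule: 3 h host attachment, then at least 90 h co-culture | Detection: GalScreen luminescence, 60 min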
CHT act confirm – confirmation of human choline transporter (CHT) activators | shares compounds with CHT PAM | CHT-expressing cells, membrane potential dye fluorescence (FDSS); % of choline EC20–EC90 response window; HEK293 expressing CHT LV-AA mutant; choline added at its EC20 | activation, % at 10 µM | 91% of 2,500 active;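 active = primary screen active, with duplicate mean activation above negative control mean plus 3 SD, cut at about 11% in these data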
HEK293 MP dye – CHT activator counter-screen hit in parental HEK293 cells. shares compounds with CHT PAM. membrane potential dye fluorescence (FDSS); measured after EC20 choline addition. ratio readout change at 10 µM, hits read low. 62% of 2,500 active. AID 623908;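 active = duplicate-averaged ratio beyond 3 SD from buffer wells, up or down, though filed actives are nearly all decreases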
Numbers stand for hits; – = inactive; ? = inconclusive; · = no result shown. Rows were chosen to be rich in hits. Some 2.6% of all compounds tested hit in one or more screens of this group.

SMILES | CHT block | PolyA inh | CHT PAM | T cruzi inh | CHT act confirm | HEK293 MP dye
CCc1cccc(CC)c1-n1c(SCC(=O)N2CCc3ccccc3C2)nnc1-c1cccnc1 | – | – | – | – | – | –
Cc1cc(C)c2[nH]c(=O)c(C(c3nnnn3CC3CCCO3)N3CCCC(C)C3)cc2c1 (stereo not given) | – | – | 7.3 | – | – | –
CCOc1ccccc1-n1c(SCC(=O)Nc2nccs2)nnc1-c1ccoc1C | – | – | – | – | – | –
CN(C)c1ccc2c3c(ccc(N(C)C)c13)C(=O)OC2 | – | – | 7.3 | – | 80 | -96
CC(CC12CC3CC(CC(C3)C1)C2)NCc1ccccc1O (stereo not given) | – | – | – | – | – | –
CS(=O)(=O)c1ccc(C(=O)Nc2cc(S(C)(=O)=O)ccc2Cl)cc1 | – | – | – | – | · | ·
CC1CCN(C(=O)CCC(=O)Nc2nnc(C3CCCCC3)s2)CC1 | – | – | – | – | · | ·
CC(c1ccccc1)N(CCC(c1ccccc1)C1CCOC(C)(C)C1)C(=O)c1ccco1 (stereo not given) | – | – | 6.4 | – | 34 | –
CCCCCCn1c(CN2CCN(C)CC2)nc2c1c(=O)n(C)c(=O)n2C | – | – | 9.5 | – | 61 | -46
COc1ccc(CN2C(=NC(=O)COc3ccccc3)SC3CS(=O)(=O)CC32)cc1 (stereo not given) | – | – | – | – | · | ·
COCCNC(=O)NC(=O)CN1C(=O)NC(Cc2c[nH]c3ccccc23)C1=O (stereo not given) | – | – | – | – | · | ·
COc1cc(C(=O)N/N=C(\C)c2ccc3c(c2)OCO3)cc(OC)c1OC | – | – | – | – | · | ·
NS(=O)(=O)c1ccc(N/N=C/c2ccc(C(=O)O)cc2)c([N+](=O)[O-])c1 | – | – | – | – | · | ·
COc1ccc(-c2c3c(=O)n(C)c(=O)n(C)c3cn2C2CCCCC2)cc1 | – | – | 6.8 | – | 23 | –
CCn1cc(C(=O)OCC(=O)NCc2ccc3c(c2)OCO3)c(=O)c2ccc(C)nc21 | – | – | 10 | – | 60 | -56
Cc1cc2ccccn2c1C(=O)c1ccc([N+](=O)[O-])cc1[N+](=O)[O-] | – | – | – | – | · | ·
Cc1ccccc1C1c2[nH]c3ccccc3c2CCN1Cc1cccn1-c1ncccn1 (stereo not given) | – | – | 6.34 | 55.0 | 27.0 | –
CCOC(=O)C1(CC)NC(c2ccc(OC)c(OC)c2)C2C(=O)N(c3cccc(C(C)=O)c3)C(=O)C21 (stereo not given) | – | – | – | – | · | ·
CCc1nn2c(NCCCO)cc(C)nc2c1-c1ccc(F)cc1 | – | – | – | – | · | ·
Cc1ccc(/C=N/NC(=O)c2cc(-c3ccncc3)nc3ccccc23)o1 | · | – | · | – | · | ·
Cc1sc2nc(CN3CCCC3)nc(N3CCC(C(N)=O)CC3)c2c1C | – | – | 8.9 | – | 67 | -54
C=CCn1cc(C(=O)OCC)c(=O)c2cc(F)c(F)cc21 | – | – | 7 | – | 48 | -56
COc1cc(C(=O)c2cocc2C(=O)c2ccc3c(c2)OCO3)cc(OC)c1OC | – | – | 11 | – | 26 | –
c1ccc2c(c1)N1CCCN=C1N2CCN1CCCCC1 | – | – | 9.5 | – | 31 | -72
Cc1cc(NC(=O)CSc2ccc3nnc(-c4cccs4)n3n2)no1 | – | – | 9.9 | – | 21.9 | -32.8
SMILES | CHT block | PolyA inh | CHT PAM | T cruzi inh | CHT act confirm | HEK293 MP dye
COc1ccc(OC)c(S(=O)(=O)NC2CC(=O)N(c3cccc(F)c3)C2)c1 (stereo not given) | – | – | – | – | · | ·
CCCCNC(=O)COCc1cc(-c2ccc3c(c2)OCO3)on1 | – | – | 10 | – | 29 | –
Cc1cc(NC(=O)CSc2ccc3nnc(-c4cccnc4)n3n2)no1 | – | – | 9.28 | – | 49.2 | -42.1
Cc1ccc(S[C@@H](CCN2CC[C@H](NC(=O)OCc3ccccc3)CCC2=O)c2ccccc2)cc1 | – | – | – | – | · | ·
NC(N)=NC(=O)c1nc(Cl)c(N2CCCCCC2)nc1N | – | · | – | · | 42 | -22
COc1cc(-c2c(-c3cc(OC)c(OC)c(OC)c3)noc2C)ccc1F | – | – | – | – | · | ·
COc1ccc(C[C@H]2CN3C(=NC[C@@H]3Cc3ccccc3)N2C[C@H](C)NC(=O)CCC2CCCCC2)cc1 | · | – | · | – | · | ·
COc1ccc(-[n+]2c(C)cc(/C=C3\Sc4ccccc4N3C)cc2C)cc1 | – | – | – | – | · | ·
O=C(NC1CCCCCC1)C1CCC(=O)N(Cc2ccccc2F)C1 (stereo not given) | – | – | – | – | · | ·
Cc1nnc(NC(=O)C2CC(=O)N(C(C)c3ccccc3)C2)s1 (stereo not given) | – | – | – | – | · | ·
COc1ccc(Cl)cc1NC(=S)Nc1cccnc1 | – | – | – | – | · | ·
COc1ccc(C(=O)CN2CCN(c3cc(C)nc4ccccc34)CC2)cc1 | – | – | 8.5 | – | 64 | -78
COc1cccc(/C=C/C(=O)NCc2ccc3c(c2)OCO3)c1 | – | – | – | – | · | ·
Cc1c(N(C)C)nc2ccccc2c1N | – | – | 7 | – | 53 | -58
CS(=O)(=O)Nc1ccccc1C(=O)NCCSCc1ccccc1 | – | – | – | – | · | ·
OC(COc1cccc2ccccc12)CN1CCN(c2ccccc2)CC1 (stereo not given) | – | – | – | – | · | ·
CC(=O)c1ccc(NC(=O)Nc2ccncc2)cc1 | – | – | – | – | 34 | -38
Cc1nc(N=C(N)N)nc2ccccc12 | – | – | 8.1 | – | 67 | -60
CCCN(CC(=O)Nc1ccccc1C)C(=O)c1cccc(S(=O)(=O)N2CCc3ccccc3C2)c1 | – | – | 6.9 | – | – | –
O=C(Nc1scc(-c2ccccc2)c1C(=O)O)c1ccc(F)cc1 | – | – | – | – | · | ·
CN(C)S(=O)(=O)c1ccc(NC(=O)Cc2ccc(S(=O)(=O)N3CCOCC3)s2)cc1 | – | – | – | – | · | ·
CCN(CC)c1cc(C)c2cc(NC(=O)CNC(C)=O)ccc2n1 | – | – | 6.5 | – | 56 | -31
CN1CCN(c2nc(-c3cccs3)nc3ccccc23)CC1 | – | – | – | – | 39 | -65
Cc1cccc(-c2n[nH]c([N+](=O)[O-])n2)c1 | – | – | – | – | · | ·
Cc1c(C)c2ccc(OCC(=O)NCCCn3ccnc3)c(C)c2oc1=O | – | – | – | – | · | ·
COc1cc(CCC(=O)NCc2ccc(F)cc2)cc(OC)c1OC | – | – | – | – | · | ·
COc1ccccc1N1CCN(CCCCNC(=O)c2ccc3ccccc3c2)CC1 | – | · | 7.6 | · | 36 | -21
CCOC(=O)CSc1nc2c(sc(=S)n2-c2ccccc2OC)c(=O)n1-c1ccccc1OC | – | – | – | – | · | ·
